Assay results published in ChEMBL document CHEMBL5370602, “Structure-Based Design of a Lead Compound Derived from Natural Schweinfurthins with Antitumor Properties That Target Oxysterol-Binding Protein” (J Med Chem, 2023).
Activity calls are given as the source filed them. The rule behind the calls is not given here.

Assays:
[1] = Prodrug conversion in Swiss mouse plasma assessed as half life of (2R,4aR,9aR)-7-((E)-2-(5-hydroxy-2,2-dimethylchroman-7-yl)vinyl)-1,1,4a-trimethyl-2,3,4,4a,9,9a-hexahydro-1H-xanthene-2,5-diol metabolite at 20 mg/kg, IP and measured upto 6 hrs by LC-MS/MS analysis; type: ADME, organism-based; details: in vivo
Procedure, shortened: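 Male Swiss mice (5-6 weeks, 3 per dose) given a single i.p. dose of prodrug, 2.5 mg/mL in 15% hydroxypropyl-β-cyclodextrin in 65 mM phosphate pH 7.4. Retro-orbital blood taken at 5, 15, 30 min and 1, 3, 6 h; plasma acetonitrile-precipitated. Parent and metabolite quantified by LC-MS/MS with a 1-2,000 ng/mL calibration.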

[2] = Antitumor activity in high alert medicated patient derived human GBM1 cells xenografted in immunodeficient nude mouse model assessed as change in tumor volume at 50 mg/kg,ip QD and measured after 11 days relative to control; type: functional; details: time 11 day
Procedure, shortened: (§1)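 Female athymic nude mice bearing subcutaneous GBM1-HAM PDX fragments (20 mm³); treatment began day 11 post-implant at tumour volumes 75-196 mm³, 10 per group. Compound i.p. daily in cyclodextrin vehicle (17 days alone, 27 days in combination); temozolomide 42 mg/kg p.o. daily for 5 days in PBS/glucose/Tween 80. Calliper volumes three times weekly; body weight and clinical signs monitored.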

U-87 MG = experiment: Induction of autophagy in human U-87 MG cells assessed as increase in LC3II expression at 0.05 to 1 uM incubated for 48 hrs by Western blot analysis; type: functional, cell-based; details: U-87MG ATCC
Procedure, shortened: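 U-87 MG cells cultured two days, then exposed 48 h to increasing doses. Lysed in RIPA with protease inhibitors; 5 µg protein run on 4-20% SDS gels and transferred to PVDF. Probed for phospho/total AKT, S6, S6K, P62 and LC3, detected by ECL. Band intensities normalized to β-actin.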

[3] = Toxicity in immunodeficient nude mouse model xenografted with high alert medicated patient derived human GBM1 cells assessed as body weight change at 50 mg/kg,ip QD for 27 days cotreatment with Temozolomide at 42 mg/kg,po QD for 5 days; type: organism-based; details: in vivo, 648 h, time 27 day; procedure, shortened: as §1
[4] = Antitumor activity in high alert medicated patient derived human GBM1 cells xenografted in immunodeficient nude mouse model assessed as T/C ratio at 50 mg/kg,ip QD cotreatment with Temozolomide at 42 mg/kg,po QD and measured from 9 to 11 days; type: functional; details: time 9-11 day; procedure, shortened: as §1
[5] = Toxicity in immunodeficient nude mouse model xenografted with high alert medicated patient derived human GBM1 cells assessed as body weight change at 20 mg/kg,ip QD for 27 days cotreatment with Temozolomide at 42 mg/kg,po QD for 5 days; type: organism-based; details: in vivo, 648 h, time 27 day; procedure, shortened: as §1
[6] = Toxicity in immunodeficient mouse assessed as body weight change at 100 mg/kg,ip QD for 5 days; type: organism-based; details: in vivo, 120 h, time 5 day
[7] = Toxicity in immunodeficient nude mouse model xenografted with high alert medicated patient derived human GBM1 cells assessed as clinical symptoms at 50 mg/kg,ip QD for 17 days; type: organism-based; details: in vivo, 408 h, time 17 day; procedure, shortened: as §1
[8] = Metabolic stability in mouse plasma assessed as compound remaining at 5 uM and measured after 120 mins by UPLC-MS/MS analysis; type: ADME, cell-free; details: read-out: Stability
Procedure, shortened: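 Male mouse plasma at 37 °C with compound added from a 5 µM solution […]. Sampled at 0, 15, 30, 45, 60 and 120 min, quenched with acetonitrile and read by LC-MS/MS (MRM) in duplicate. Procaine positive control. Remaining % and t1/2 derived from MRM area relative to t = 0.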

[9] = target: T1, Oxysterol-binding protein 1 (Homo sapiens) (UniProt P22059); experiment: Inhibition of human OSBP in human hTERT-RPE1 cells assessed as increase in OSBP recruitment at TGN and measured after 4 hrs by confocal microscopy; type: cell-based
T1 sequence (whole entry): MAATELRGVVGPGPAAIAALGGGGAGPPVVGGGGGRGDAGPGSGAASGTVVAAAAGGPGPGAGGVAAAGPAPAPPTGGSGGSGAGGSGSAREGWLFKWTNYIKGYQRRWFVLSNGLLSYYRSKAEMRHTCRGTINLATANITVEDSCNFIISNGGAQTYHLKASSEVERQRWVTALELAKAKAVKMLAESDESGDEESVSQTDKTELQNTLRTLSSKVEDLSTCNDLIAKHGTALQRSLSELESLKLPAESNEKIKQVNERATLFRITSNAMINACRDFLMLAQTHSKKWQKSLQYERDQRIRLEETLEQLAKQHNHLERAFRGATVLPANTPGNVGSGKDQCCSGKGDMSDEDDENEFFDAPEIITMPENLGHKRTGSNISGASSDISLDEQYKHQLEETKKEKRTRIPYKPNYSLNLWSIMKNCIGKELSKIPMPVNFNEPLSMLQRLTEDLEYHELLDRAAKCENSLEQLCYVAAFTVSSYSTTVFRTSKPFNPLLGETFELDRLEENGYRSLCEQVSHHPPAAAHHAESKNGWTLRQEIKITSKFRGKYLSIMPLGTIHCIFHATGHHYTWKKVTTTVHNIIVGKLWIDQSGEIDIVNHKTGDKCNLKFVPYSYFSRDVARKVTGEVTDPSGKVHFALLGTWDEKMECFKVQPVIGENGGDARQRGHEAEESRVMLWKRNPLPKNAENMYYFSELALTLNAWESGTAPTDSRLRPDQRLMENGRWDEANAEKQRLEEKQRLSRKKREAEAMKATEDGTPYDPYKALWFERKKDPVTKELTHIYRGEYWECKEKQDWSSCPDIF

[10] = Permeability across blood brain barrier in Swiss mouse assessed as brain to plasma ratio of (2R,4aR,9aR)-7-((E)-2-(5-hydroxy-2,2-dimethylchroman-7-yl)vinyl)-1,1,4a-trimethyl-2,3,4,4a,9,9a-hexahydro-1H-xanthene-2,5-diol metabolite at 15 mg/kg, ip and measured after 1.5 hrs by LC-MS/MS analysis; type: ADME, organism-based
Procedure, shortened: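 Nine male Swiss mice given 15 mg/kg prodrug i.p. (4 mg/mL in cyclodextrin vehicle). Blood taken from three mice at each of 0.25, 0.75 and 1.5 h; animals then saline-perfused transcardially under isoflurane. Plasma and brain homogenate (1:1 water) acetonitrile-precipitated and analyzed by LC-MS/MS.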

[11] = Antitumor activity in high alert medicated patient derived human GBM1 cells xenografted in immunodeficient nude mouse model assessed as tumor growth inhibition at 50 mg/kg,ip QD and measured after 9 to 11 days; type: functional; procedure, shortened: as §1
[12] = Toxicity in immunodeficient nude mouse model xenografted with high alert medicated patient derived human GBM1 cells assessed as body weight change at 50 mg/kg,ip QD for 17 days; type: organism-based; details: in vivo, 408 h, time 17 day; procedure, shortened: as §1
[13] = Toxicity in immunodeficient nude mouse model xenografted with high alert medicated patient derived human GBM1 cells assessed as clinical symptoms at 20 mg/kg,ip QD for 27 days cotreatment with Temozolomide at 42 mg/kg,po QD for 5 days; type: organism-based; details: in vivo, 648 h, time 27 day; procedure, shortened: as §1
[14] = target: T1, Oxysterol-binding protein 1 (Homo sapiens); experiment: Inhibition of human OSBP in human hTERT-RPE1 cells assessed as increase in OSBP recruitment at TGN and measured after 10 mins by confocal microscopy; type: cell-based

In the case of `CC1(C)CCc2c(O)cc(/C=C/c3cc(O)c4c(c3)C[C@@H]3C(C)(C)[C@H](OC=O)CC[C@@]3(C)O4)cc2O1`, the t1/2 [1] is reported as 2 h, the Activity [2] is reported as 625.61% and the Activity (U-87 MG) is reported as “Dose-Dependent Effect”. For the same compound, the Activity [3] was “Non-Toxic”, the T/C [4] was 41.43% and the Activity [5] was “Non-Toxic”. The Activity [6] was “Non-Toxic”, the Activity [7] was “Non-Toxic” and the remaining at 2 h, 5 µM [8] was 20.2%. The inhibition [9] was “inactive”, the BPR [10] was 1.74 and the TGDI at 50 mg/kg [11] was 1.37%. The Activity [12] was “Non-Toxic”, the Activity [13] was “Non-Toxic” and the inhibition [14] was “Active”.
